Experimental data: ChEMBL document CHEMBL1136788, “A novel antibacterial 8-chloroquinolone with a distorted orientation of the N1-(5-amino-2,4-difluorophenyl) group” (2003)
≈ marks a conversion by molar mass, not a printed value.

Tests used:
Type in all cases: functional
[1] = Tested for in vitro antibacterial activity against Gram (+) bacteria
In short: (§1)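 Value is the geometric mean of MICs over a panel: 14 Gram (–) or 13 Gram (+) strains. MICs came from NCCLS agar dilution in Mueller Hinton medium (10% horse blood added for S. pneumoniae), with twofold dilutions from 128 to 0.002 μg/mL. Inoculum was about 10^4 organisms, at 37 °C for 18 h; endpoint was no visible growth.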

[2] = In vitro antibacterial activity against Gram (-) bacteria; in short: as §1
Escherichia coli = assay: Tested for in vitro antibacterial activity against Escherichia coli W9523
In short: (§2)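 Agar dilution per NCCLS. Twofold serial dilutions (128–0.002 μg/mL) were made in Mueller Hinton medium. Plates were inoculated with about 10^4 organisms and incubated at 37 °C for 18 h. MIC was the lowest concentration giving no visible growth.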

Staphylococcus aureus = assay: Tested for in vitro antibacterial activity against methicillin resistant Staphylococcus aureus W9501
In short: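 Agar dilution per NCCLS standard method in Mueller Hinton medium; two-fold serial dilutions of test compound from 128 to 0.002 μg/mL. Plates inoculated with about 10^4 organisms, incubated 37 °C for 18 h. MIC read as lowest concentration giving no visible growth on the plate.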

Streptococcus pneumoniae = assay: Tested for in vitro antibacterial activity against Streptococcus pneumoniae W1466
In short: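 Agar dilution per NCCLS in Mueller Hinton medium supplemented with 10% horse blood. Twofold dilutions spanned 128–0.002 μg/mL. Inoculum was about 10^4 organisms, incubated at 37 °C for 18 h. MIC was the lowest concentration with no visible growth.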

Pseudomonas aeruginosa = assay: Tested for in vitro antibacterial activity against Pseudomonas aeruginosa W348; in short: as §2

SMILES | GM-MIC [1] | GM-MIC [2] | MIC (Escherichia coli) | MIC (Staphylococcus aureus) | MIC (Streptococcus pneumoniae) | MIC (Pseudomonas aeruginosa)
CN(C)C1CN(c2c(F)cc3c(=O)c(C(=O)O)cn(-c4cc(N)c(F)cc4F)c3c2Cl)C1 | 0.12 µg/mL | 0.22 µg/mL | – | – | – | –
Nc1cc(-n2cc(C(=O)O)c(=O)c3cc(F)c(N4CCNCC4)c(F)c32)c(F)cc1F | 2.6 µg/mL | 0.39 µg/mL | – | – | – | –
O=C(O)c1cn(C2CC2)c2cc(N3CCNCC3)c(F)cc2c1=O [CIPROFLOXACIN] | 0.99 µg/mL | 0.04 µg/mL | 128 µg/mL (≈ 386 µM) | 128 µg/mL (≈ 386 µM) | 1 µg/mL (≈ 3.02 µM) | –
Nc1cc(-n2cc(C(=O)O)c(=O)c3cc(F)c(N4CC[C@H](N)C4)c(Cl)c32)c(F)cc1F | 1.16 µg/mL | 1.21 µg/mL | – | – | – | –
Nc1cc(-n2cc(C(=O)O)c(=O)c3cc(F)c(N4CC[C@H](N)C4)nc32)c(F)cc1F | 0.26 µg/mL | 0.1 µg/mL | – | – | – | –
Nc1cc(-n2cc(C(=O)O)c(=O)c3cc(F)c(N4CC(N)C4)c(Cl)c32)c(F)cc1F | 0.07 µg/mL | 0.03 µg/mL | 1 µg/mL (≈ 2.28 µM) | 1 µg/mL (≈ 2.28 µM) | 0.008 µg/mL (≈ 0.0182 µM) | 1 µg/mL (≈ 2.28 µM)
Nc1cc(-n2cc(C(=O)O)c(=O)c3cc(F)c(N4CC[C@H](N)C4)cc32)c(F)cc1F | 0.22 µg/mL | 0.14 µg/mL | – | – | – | –
N[C@@H]1[C@H]2CN(c3nc4c(cc3F)c(=O)c(C(=O)O)cn4-c3ccc(F)cc3F)C[C@@H]12 [TROVAFLOXACIN] | 0.29 µg/mL | 0.3 µg/mL | > 128 µg/mL | 128 µg/mL (≈ 307 µM) | 0.25 µg/mL (≈ 0.6 µM) | 16 µg/mL (≈ 38.4 µM)
Nc1cc(-n2cc(C(=O)O)c(=O)c3cc(F)c(N4CCNCC4)c(Cl)c32)c(F)cc1F | 1.61 µg/mL | 0.52 µg/mL | – | – | – | –
NC1CN(c2c(F)cc3c(=O)c(C(=O)O)cn(-c4ccc(F)cc4F)c3c2Cl)C1 | 0.13 µg/mL | 0.06 µg/mL | 32 µg/mL (≈ 75.5 µM) | 8 µg/mL (≈ 18.9 µM) | 0.03 µg/mL (≈ 0.0708 µM) | 16 µg/mL (≈ 37.8 µM)
CNC1CN(c2c(F)cc3c(=O)c(C(=O)O)cn(-c4cc(N)c(F)cc4F)c3c2Cl)C1 | 0.08 µg/mL | 0.04 µg/mL | – | – | – | –
Nc1ccc(F)c(-n2cc(C(=O)O)c(=O)c3cc(F)c(N4CC[C@H](N)C4)nc32)c1 | 1.99 µg/mL | 0.86 µg/mL | – | – | – | –

Further lines, with some results ahead:

GM-MIC [1] | GM-MIC [2] | SMILES | MIC (Escherichia coli) | MIC (Staphylococcus aureus) | MIC (Streptococcus pneumoniae) | MIC (Pseudomonas aeruginosa)
3.22 µg/mL | 1.81 µg/mL | Nc1cc(-n2cc(C(=O)O)c(=O)c3cc(F)c(N4CC[C@H](N)C4)nc32)c(F)c(F)c1F | – | – | – | –
0.34 µg/mL | 0.22 µg/mL | Nc1cc(-n2cc(C(=O)O)c(=O)c3cc(F)c(N4CC[C@H](N)C4)c(F)c32)c(F)cc1F | – | – | – | –
0.65 µg/mL | 0.15 µg/mL | Nc1cc(-n2cc(C(=O)O)c(=O)c3cc(F)c(N4CC(N)C4)nc32)c(F)cc1F | – | – | – | –
5.81 µg/mL | 1.72 µg/mL | Nc1cc(-n2cc(C(=O)O)c(=O)c3cc(F)c(N4CCNCC4)nc32)c(F)cc1F | – | – | – | –
0.07 µg/mL | 0.04 µg/mL | Nc1cc(-n2cc(C(=O)O)c(=O)c3cc(F)c(N4CC(N)C4)c(Br)c32)c(F)cc1F | – | – | – | –
0.42 µg/mL | 0.08 µg/mL | Nc1cc(-n2cc(C(=O)O)c(=O)c3cc(F)c(N4CC(N)C4)c(F)c32)c(F)cc1F | – | – | – | –
0.49 µg/mL | 0.12 µg/mL | Nc1cc(-n2cc(C(=O)O)c(=O)c3cc(F)c(N4CC(N)C4)cc32)c(F)cc1F | – | – | – | –
0.1 µg/mL | 0.06 µg/mL | CC1(N)CN(c2c(F)cc3c(=O)c(C(=O)O)cn(-c4cc(N)c(F)cc4F)c3c2Cl)C1 | – | – | – | –
0.12 µg/mL | 0.08 µg/mL | CCNC1CN(c2c(F)cc3c(=O)c(C(=O)O)cn(-c4cc(N)c(F)cc4F)c3c2Cl)C1 | – | – | – | –
1.61 µg/mL | 0.32 µg/mL | Nc1c(F)ccc(-n2cc(C(=O)O)c(=O)c3cc(F)c(N4CC[C@H](N)C4)nc32)c1F | – | – | – | –
0.09 µg/mL | 0.03 µg/mL | Cc1c(N2CC(N)C2)c(F)cc2c(=O)c(C(=O)O)cn(-c3cc(N)c(F)cc3F)c12 | – | – | – | –
0.44 µg/mL | 0.12 µg/mL | NC1CCN(c2nc3c(cc2F)c(=O)c(C(=O)O)cn3-c2ccc(F)cc2F)C1 (configuration not stated) [TOSUFLOXACIN] | – | – | – | –
1.05 µg/mL | 0.15 µg/mL | Nc1cc(-n2cc(C(=O)O)c(=O)c3cc(F)c(N4CCNCC4)cc32)c(F)cc1F | – | – | – | –
0.45 µg/mL | 0.14 µg/mL | Nc1cc(-n2cc(C(=O)O)c(=O)c3cc(F)c(N4CC[C@H](N)C4)nc32)ccc1F | – | – | – | –
